The results in this text go back to ChEMBL document CHEMBL4196180, “Semisynthesis of ω-Hydroxyalkylcarbonate Derivatives of Hydroxytyrosol as Antitrypanosome Agents” (J Nat Prod, 2018).

pIC50: −log10 of the molar value.

The subject of series [1] is Trypanosoma brucei brucei. Nature of the series: Anti-parasitic activity against Trypanosoma brucei brucei 427 infected in human MRC5 cells assessed as reduction in parasite proliferation after 72 hrs by Alamar blue assay. The format is functional, organism-based. The note with it: Trypanosoma brucei, 427, 72 h; in the assay text read “bloodstream forms” for “infected in human MRC5 cells”. The procedure, abridged: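 Bloodstream-form T. brucei brucei single-marker S427 (S16), grown in HMI-9 with 10% hiFBS at 37 °C, 5% CO2. Parasites seeded at 1 × 10^4 BSF/mL with increasing compound concentrations for 72 h at 37 °C, 5% CO2. Proliferation read by alamarBlue fluorescence (ex 550/em 590 nm); IC50 = 50% inhibition of parasite growth.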

Series [2] deals with Trypanosoma brucei brucei. Nature of the series: Potency index, ratio of hydroxytyrosol IC50 to compound IC50 for Trypanosoma brucei brucei 427 […]. The format is functional. Put shortly:
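Activity gain calculated as IC50 of hydroxytyrosol against bloodstream-form T. brucei divided by IC50 of the derivative. Both come from the 72 h alamarBlue assay.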

The next series has as its system MRC5. Nature of the series: Cytotoxicity against human MRC5 cells assessed as inhibition of cell growth after 72 hrs by MTT assay. Type of series: cell-based. As to conditions: MRC5, 72 h. Put shortly:
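MRC-5 lung fibroblasts kept in low-glucose DMEM with 10% hiFBS and penicillin/streptomycin at 37 °C, 5% CO2, 100% humidity. Cells trypsinized (0.25%), seeded at 5000 cells/well with increasing compound concentrations, incubated 72 h at 37 °C. MTT colorimetric read-out; IC50 = concentration inhibiting growth 50% vs untreated cells.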
On the technique in general: Tetrazolium assays rely on reduction of a dye to a coloured formazan, in cell work by metabolically active cells.

Series [3] can be described thus: Selectivity index, ratio of IC50 for MRC5 cells to IC50 for Trypanosoma brucei brucei 427 […]. Type of series: toxicity, cell-based. The note with it: read-out: Ratio IC50.
In series [4] the test system is Trypanosoma brucei brucei. Nature of the series: Anti-parasitic activity against Trypanosoma brucei brucei 427 bloodstream forms assessed as reduction in parasite proliferation after 72 hrs by Alamar blue assay. As to conditions: Trypanosoma brucei, 427, 72 h. For orientation: Alamar Blue is a resazurin reagent that responds to reducing activity.

A word on the pIC50: it is the negative decadic logarithm of the IC50, by convention in mol/L. Take `O=C(OCCCCOC(=O)OCCc1ccc(OCc2ccccc2)c(OCc2ccccc2)c1)OCCc1ccc(OCc2ccccc2)c(OCc2ccccc2)c1`: the pIC50 in series [1] is less than 5.00.

With `O=C(OCCCCCCOC(=O)OCCc1ccc(OCc2ccccc2)c(OCc2ccccc2)c1)OCCc1ccc(OCc2ccccc2)c(OCc2ccccc2)c1`, in series [1], the pIC50 was 5.09. Besides, the “Ratio IC50” value in series [2] is 5.9.

On to `O=C(OCCCCCCO)OCCc1ccc(O)c(O)c1`, for which the pIC50 is 5.39 in series [1] and less than 4.30 with MRC5. Also, the selectivity ratio in series [3] was more than 12. Moreover, in series [2], the “Ratio IC50” value worked out at 11.6.

For `O=C(OCCCCOC(=O)OCCc1ccc(O)c(O)c1)OCCc1ccc(O)c(O)c1`, the values for the negative-log IC50 (pIC50) (in series [1]; with MRC5) were 5.40 and less than 4.30, respectively. The selectivity ratio in series [3] was more than 13. Besides, the “Ratio IC50” value in series [2] stood at 12.

For `CCCCCCCCCCCCOC(=O)OCCc1ccc(O)c(O)c1`, the results for the pIC50 (in series [1]; in the series with MRC5) were 5.96 and 4.91, respectively. For the same compound, in series [3], the selectivity ratio stood at 12. The “Ratio IC50” value in series [2] came to 44.4.

Regarding `O=C(OCCCCCCCCO)OCCc1ccc(OCc2ccccc2)c(OCc2ccccc2)c1`, the “Ratio IC50” value in series [2] stood at 8.3. Besides, in series [4], the pIC50 is 5.24.

Take `CCCCCCOC(=O)OCCc1ccc(OCc2ccccc2)c(OCc2ccccc2)c1`: the pIC50 in series [1] is less than 5.00.

On to `O=C(OCCOC(=O)OCCc1ccc(OCc2ccccc2)c(OCc2ccccc2)c1)OCCc1ccc(OCc2ccccc2)c(OCc2ccccc2)c1`, for which the “Ratio IC50” value in series [2] came out at 8.4. For the same compound, in series [4], the pIC50 was 5.24.

`CCCCCCOC(=O)OCCc1ccc(O)c(O)c1`: the negative-log IC50 (pIC50) in series [1] was 6.70; in the series with MRC5, 4.95. In series [3], the selectivity ratio was 62. Besides, the “Ratio IC50” value in series [2] was determined as 263.9.

Take `O=C(OCCO)OCCc1ccc(O)c(O)c1`: the negative-log IC50 (pIC50) in series [1] is 5.19. The “Ratio IC50” value in series [2] came to 7.4.

Turning to `O=C(OCCCCCCCCO)OCCc1ccc(O)c(O)c1`, the pIC50 with MRC5 is less than 4.30; in series [4], 5.82. For the same compound, in series [3], the selectivity ratio is more than 35. Besides, the “Ratio IC50” value in series [2] amounted to 32.8.

Regarding `O=C(OCCc1ccc(O)c(O)c1)OCCc1ccc(O)c(O)c1`, the negative logarithm of the IC50 (pIC50) in series [1] was 5.89; with MRC5, less than 4.30. The selectivity ratio in series [3] is more than 39. Further, the “Ratio IC50” value in series [2] was 37.1.

Consider `CCCCCCCCCCCCCCCCOC(=O)OCCc1ccc(O)c(O)c1`, for which the pIC50 in series [1] was 5.21. In addition, the “Ratio IC50” value in series [2] was determined as 7.7.

`O=C(OCCCCO)OCCc1ccc(OCc2ccccc2)c(OCc2ccccc2)c1`: the pIC50 in series [1] was less than 5.00.

Take `O=C(OCCCCCCOC(=O)OCCc1ccc(O)c(O)c1)OCCc1ccc(O)c(O)c1`: the values for the negative-log IC50 (pIC50) (in series [1]; in the series with MRC5) were 5.68 and less than 4.30, respectively. Further, the selectivity ratio in series [3] was more than 24. The “Ratio IC50” value in series [2] is 22.6.

For the compound `O=C(OCCCCCCO)OCCc1ccc(OCc2ccccc2)c(OCc2ccccc2)c1`, the pIC50 in series [1] is 5.39; in the series with MRC5, less than 4.30. The selectivity ratio in series [3] is more than 12. In addition, the “Ratio IC50” value in series [2] is 11.6.

For the compound `CCCCCCCCCCCCOC(=O)OCCc1ccc(OCc2ccccc2)c(OCc2ccccc2)c1`, in series [1], the pIC50 is less than 5.00.

On to `O=C(OCCCCO)OCCc1ccc(O)c(O)c1`, for which the pIC50 in series [1] was less than 5.00.

With `O=C(OCCc1ccc(OCc2ccccc2)c(OCc2ccccc2)c1)OCCc1ccc(OCc2ccccc2)c(OCc2ccccc2)c1`, the pIC50 in series [1] was less than 5.00.

Consider `CCCCCCCCOC(=O)OCCc1ccc(O)c(O)c1`, for which the pIC50 in the series with MRC5 is 4.42; in series [4], 6.30. Also, in series [3], the selectivity ratio amounted to 72. Further, the “Ratio IC50” value in series [2] is on record as 89.6.

Regarding `O=C(OCCCCCCCCOC(=O)OCCc1ccc(OCc2ccccc2)c(OCc2ccccc2)c1)OCCc1ccc(OCc2ccccc2)c(OCc2ccccc2)c1`, in series [1], the pIC50 was 5.21. Besides, the “Ratio IC50” value in series [2] is 7.7.

For `CCOC(=O)OCCc1ccc(O)c(O)c1`, the pIC50 in series [1] was 5.85; in the series with MRC5, 4.46. Also, the selectivity ratio in series [3] came out at 25. Besides, in series [2], the “Ratio IC50” value stood at 33.7.

Turning to `CCCCCCCCCCCCCCOC(=O)OCCc1ccc(O)c(O)c1`, the pIC50 was 5.85 in series [1] and 5.04 in the series with MRC5. Also, the selectivity ratio in series [3] turned out to be 6. Further, the “Ratio IC50” value in series [2] was found to be 33.2.

Consider `O=C(OCCO)OCCc1ccc(OCc2ccccc2)c(OCc2ccccc2)c1`, for which the pIC50 in series [1] is 5.03. The “Ratio IC50” value in series [2] came to 5.

For `O=C(OCCCCCCCCOC(=O)OCCc1ccc(O)c(O)c1)OCCc1ccc(O)c(O)c1`, the pIC50 in series [1] is 6.00; in the series on MRC5, less than 4.30. Besides, the selectivity ratio in series [3] is more than 50. The “Ratio IC50” value in series [2] was found to be 47.5.

With `O=C(OCCOC(=O)OCCc1ccc(O)c(O)c1)OCCc1ccc(O)c(O)c1`, the pIC50 in series [1] is 5.42; in the series on MRC5, less than 4.30. Besides, in series [3], the selectivity ratio is more than 13. Moreover, the “Ratio IC50” value in series [2] is listed as 12.6.

Regarding `CCCCOC(=O)OCCc1ccc(O)c(O)c1`, the pIC50 in series [1] was 5.14. In addition, the “Ratio IC50” value in series [2] amounted to 6.6.
